Measurements taken from ChEMBL document CHEMBL1143258, “Biphenyl amide p38 kinase inhibitors 2: Optimisation and SAR” (Bioorg Med Chem Lett, 2008).

Tests used:
Assay type in all cases: ADME, organism-based
[1] = Volume of distribution at steady state in Lewis rat at 1 mg/kg, iv; set-up: dose 1 mg/kg, route intravenous; settings: in vivo, read-out: Vdss
Outline: (§1)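 Male Lewis rats were given a single intravenous 1 mg/kg or oral 3 mg/kg dose. Plasma levels were measured by LC-MS/MS on a 5 min formic acid water/acetonitrile gradient. Clearance, steady-state volume, terminal half-life and oral bioavailability were derived from the concentration-time profiles.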

[2] = Plasma clearance in Lewis rat at 1 mg/kg, iv; set-up: dose 1 mg/kg, route intravenous; outline: as §1
[3] = Half life in Lewis rat at 1 mg/kg, iv; set-up: dose 1 mg/kg, route intravenous; settings: in vivo; outline: as §1
[4] = Oral bioavailability in Lewis rat at 3 mg/kg; settings: in vivo; outline: as §1

Vd [1]: 2 L/kg | clearance [2]: < 10 mL/min/kg | half-life [3]: 9 h | bioavailability [4]: 50%
SMILES: Cc1nnc(-c2ccc(C)c(-c3ccc(C(=O)NCC4CC4)cc3)c2)o1
